These compounds were tested against Beta-lactamase (Pseudomonas aeruginosa (strain ATCC 15692 / PAO1 / 1C / PRS 101 / LMG12228), UniProt P24735) (assay: Inhibition of Pseudomonas aeruginosa beta lactamase AmpC by spectrophotometry).
Summary of the method: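 Nitrocefin hydrolysis by P. aeruginosa AmpC, enzyme and substrate in 100 mM KH2PO4 pH 7 with 0.005% BSA. Inhibitor serially diluted from DMSO and preincubated with AmpC 40 min at room temperature. Substrate then added for a further 40 min, quenched with 2.5 N acetic acid, absorbance read at 492 nm. IC50 taken from semi-log plots of inhibition versus concentration.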

Beta-lactamase, sequence (P24735 whole entry): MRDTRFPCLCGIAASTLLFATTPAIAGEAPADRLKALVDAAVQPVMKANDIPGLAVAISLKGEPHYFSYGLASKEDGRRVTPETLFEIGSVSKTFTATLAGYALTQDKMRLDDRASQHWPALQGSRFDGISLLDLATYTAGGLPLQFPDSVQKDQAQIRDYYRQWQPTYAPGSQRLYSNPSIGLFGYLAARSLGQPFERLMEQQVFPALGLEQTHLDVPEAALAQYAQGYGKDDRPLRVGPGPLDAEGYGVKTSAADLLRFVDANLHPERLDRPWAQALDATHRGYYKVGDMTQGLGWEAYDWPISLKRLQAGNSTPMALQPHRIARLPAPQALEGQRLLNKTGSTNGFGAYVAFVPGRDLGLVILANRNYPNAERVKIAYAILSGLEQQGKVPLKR

IC50 [µM]	SMILES
3.4	O=C(NC1CCCNCCC1)N1CC[C@@H]2[C@H]1C(=O)N2S(=O)(=O)O
0.8	O=C1NCCCC[C@@H]1NC(=O)N1CC[C@@H]2[C@H]1C(=O)N2S(=O)(=O)O
4	O=C(NC1CCCCNCCC1)N1CC[C@@H]2[C@H]1C(=O)N2S(=O)(=O)O (stereo in doubt; 13) [listing 1 of 2 here]
5	O=C(NC1CCCCNCCC1)N1CC[C@@H]2[C@H]1C(=O)N2S(=O)(=O)O (stereo in doubt; 14) [listing 1 of 2 here]
1.9	O=C(N[C@H]1CCCCNC1)N1CC[C@@H]2[C@H]1C(=O)N2S(=O)(=O)O
1	O=C(N[C@H]1CCCNCC1)N1CC[C@@H]2[C@H]1C(=O)N2S(=O)(=O)O
17	O=C(NC1CNCCNC1)N1CC[C@@H]2[C@H]1C(=O)N2S(=O)(=O)O

Each compound was assayed against Beta-lactamase (Pseudomonas aeruginosa (strain ATCC 15692 / PAO1 / 1C / PRS 101 / LMG12228)) (UniProt P24735) (assay: Inhibition of Pseudomonas aeruginosa CL5701 beta lactamase AmpC assessed as concentration required to reduce imipenem MIC).
Beta-lactamase (Pseudomonas aeruginosa (strain ATCC 15692 / PAO1 / 1C / PRS 101 / LMG12228)), sequence (P24735 27-397 limits assumed): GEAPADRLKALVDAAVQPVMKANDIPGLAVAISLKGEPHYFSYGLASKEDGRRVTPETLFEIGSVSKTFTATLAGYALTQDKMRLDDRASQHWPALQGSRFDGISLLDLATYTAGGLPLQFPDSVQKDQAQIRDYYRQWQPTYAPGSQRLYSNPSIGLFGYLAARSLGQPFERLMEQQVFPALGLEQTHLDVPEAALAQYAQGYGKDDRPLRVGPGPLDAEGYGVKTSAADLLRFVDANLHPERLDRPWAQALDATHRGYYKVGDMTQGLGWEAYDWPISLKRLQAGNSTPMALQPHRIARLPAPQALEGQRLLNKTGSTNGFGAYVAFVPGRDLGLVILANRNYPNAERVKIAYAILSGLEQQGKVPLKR

Activity [µM]	SMILES
25	O=C(NC1CCCNCCC1)N1CC[C@@H]2[C@H]1C(=O)N2S(=O)(=O)O
25	O=C(N[C@@H]1CNCCOC1)N1CC[C@@H]2[C@H]1C(=O)N2S(=O)(=O)O
50	O=C(N[C@H]1CNCCOC1)N1CC[C@@H]2[C@H]1C(=O)N2S(=O)(=O)O
> 100	O=C(NC1CCCCNCCC1)N1CC[C@@H]2[C@H]1C(=O)N2S(=O)(=O)O (stereo in doubt; 13) [listing 2 of 2 here]
> 100	O=C1NCCCC[C@@H]1NC(=O)N1CC[C@@H]2[C@H]1C(=O)N2S(=O)(=O)O
50	O=C(N[C@H]1CCCCNC1)N1CC[C@@H]2[C@H]1C(=O)N2S(=O)(=O)O
> 100	O=C(NC1CCCCCC1)N1CC[C@@H]2[C@H]1C(=O)N2S(=O)(=O)O
9.4	O=C(N[C@H]1CCCNCC1)N1CC[C@@H]2[C@H]1C(=O)N2S(=O)(=O)O
21	O=C(NC1CCNCC1)N1CC[C@@H]2[C@H]1C(=O)N2S(=O)(=O)O
25	O=C(N[C@@H]1CCCNCC1)N1CC[C@@H]2[C@H]1C(=O)N2S(=O)(=O)O
100	O=C(NC1CNCCNC1)N1CC[C@@H]2[C@H]1C(=O)N2S(=O)(=O)O
> 100	O=C(NC1CCCCNCCC1)N1CC[C@@H]2[C@H]1C(=O)N2S(=O)(=O)O (stereo in doubt; 14) [listing 2 of 2 here]

SMILES	Activity [µM]
O=C(NC1CCCCNCC1)N1CC[C@@H]2[C@H]1C(=O)N2S(=O)(=O)O (single isomer, unassigned)	12.5
O=C(NC1CCCCNCC1)N1CC[C@@H]2[C@H]1C(=O)N2S(=O)(=O)O (stereo in doubt; 12)	> 100

Each compound was assayed on Pseudomonas aeruginosa (assay: Antimicrobial activity against Pseudomonas aeruginosa CL5701 infected in mouse spleen assessed as reduction in colony forming unit at 2.5 mg/kg qid for 1 hr administered after 1.25 hrs of infusion).
Type: functional
Summary of the method: (§1)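 In vivo P. aeruginosa CL5701 infection: imipenem/cilastatin 2.5 mpk given with the BLI at 2.35 or 4.7 mpk, by 1.25 h infusion QID for 1 day. Bacterial CFU counted in the spleen and expressed as log reduction relative to imipenem/cilastatin alone.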

SMILES	log10cfu
O=C(N[C@H]1CCCNCC1)N1CC[C@@H]2[C@H]1C(=O)N2S(=O)(=O)O	4.6

The compounds below were run on Pseudomonas aeruginosa (assay: Antimicrobial activity against Pseudomonas aeruginosa CL5701 infected in mouse spleen assessed as reduction in colony forming unit at 2.35 mg/kg qid for 1 hr administered after 1.25 hrs of infusion).
Type: functional
Summary of the method: as §1

SMILES	log10cfu
O=C(N[C@H]1CCCNCC1)N1CC[C@@H]2[C@H]1C(=O)N2S(=O)(=O)O	4.6

The compounds below were run on Pseudomonas aeruginosa (assay: Antimicrobial activity against Pseudomonas aeruginosa CL5701 infected in mouse spleen assessed as reduction in colony forming unit at 4.7 mg/kg qid for 1 hr administered after 1.25 hrs of infusion).
Type: functional
Summary of the method: as §1

SMILES	log10cfu
O=C(NC1CCNCC1)N1CC[C@@H]2[C@H]1C(=O)N2S(=O)(=O)O	4.7
